# Experimental data from ChEMBL document CHEMBL4689842, “EUbOPEN Chemogenomics Library wave 1” (2021).
# System: HEK-293T
# Experiment: Multiplex assay against HEK293T;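 for Population Tubulin-Different-Phenotype (%): share of the cells with healthy nuclei that show this phenotype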
# Type: toxicity, cell-based
# Conditions: human
# Method in brief: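 Per cents of healthy-nucleus cells form the tubulin, mitochondrial-mass and membrane-permeability phenotype values. Live cells were stained at seeding with Hoechst33342, BioTracker Green Microtubule Cytoskeleton Dye, MitoTracker Red and Annexin V Alexa Fluor 680. After compound addition they were imaged on a CQ1 microscope at 37°C and 5% CO2, and CellPathfinder machine-learning gating split them into Hoechst high-intensity objects or normal cells, normal cells into healthy, pyknosed or fragmented nuclei, and pyknosed cells into mitotic or apoptotic.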
# [1] = 12 h, 1 µM, compound concentration 1 uM, replicate 1
# [2] = 12 h, 1 µM, compound concentration 1 uM, replicate 2
# [3] = 12 h, 10 µM, compound concentration 10 uM, replicate 1
# [4] = 12 h, 10 µM, compound concentration 10 uM, replicate 2
# [5] = 24 h, 1 µM, compound concentration 1 uM, replicate 1
# [6] = 24 h, 1 µM, compound concentration 1 uM, replicate 2
# [7] = 24 h, 10 µM, compound concentration 10 uM, replicate 1
# [8] = 24 h, 10 µM, compound concentration 10 uM, replicate 2
# [9] = 48 h, 1 µM, compound concentration 1 uM, replicate 1
# [10] = 48 h, 1 µM, compound concentration 1 uM, replicate 2
# [11] = 48 h, 10 µM, compound concentration 10 uM, replicate 1
# [12] = 48 h, 10 µM, compound concentration 10 uM, replicate 2
smiles,measurement,setting,value
CCCS(=O)(=O)c1nc(NC2CC2)cc(-c2ccc3c(ccn3C3CC(C)(C)NC(C)(C)C3)c2)n1,Population Apoptotic (%),[1],58%
same,Population Fragmented Nuclei (%),[1],8%
same,Population Healthy Nuclei (%),[1],37%
same,Population Hoechst High Intensity Objects (%),[1],13%
same,Population Membrane Permeable-Phenotype (%),[1],4%
same,Population Mitochondria Different-Phenotype (%),[1],86%
same,Population Mitotic Cells (%),[1],41%
same,Population Normal (%),[1],86%
same,Population Pyknosed Nuclei (%),[1],53%
same,Population Tubulin-Different-Phenotype (%),[1],80%
same,Total Cell Count,[1],351
same,Population Apoptotic (%),[2],18%
same,Population Fragmented Nuclei (%),[2],11%
same,Population Healthy Nuclei (%),[2],24%
same,Population Hoechst High Intensity Objects (%),[2],7%
same,Population Membrane Permeable-Phenotype (%),[2],12%
same,Population Mitochondria Different-Phenotype (%),[2],51%
same,Population Mitotic Cells (%),[2],81%
same,Population Normal (%),[2],92%
same,Population Pyknosed Nuclei (%),[2],64%
same,Population Tubulin-Different-Phenotype (%),[2],45%
same,Total Cell Count,[2],137
same,Population Apoptotic (%),[3],65%
same,Population Fragmented Nuclei (%),[3],63%
same,Population Healthy Nuclei (%),[3],3%
same,Population Hoechst High Intensity Objects (%),[3],9%
same,Population Membrane Permeable-Phenotype (%),[3],16%
same,Population Mitochondria Different-Phenotype (%),[3],16%
same,Population Mitotic Cells (%),[3],34%
same,Population Normal (%),[3],90%
same,Population Pyknosed Nuclei (%),[3],33%
same,Population Tubulin-Different-Phenotype (%),[3],16%
same,Total Cell Count,[3],650
same,Population Apoptotic (%),[4],74%
same,Population Fragmented Nuclei (%),[4],24%
same,Population Healthy Nuclei (%),[4],1%
same,Population Hoechst High Intensity Objects (%),[4],10%
same,Population Membrane Permeable-Phenotype (%),[4],0%
same,Population Mitochondria Different-Phenotype (%),[4],100%
same,Population Mitotic Cells (%),[4],25%
same,Population Normal (%),[4],89%
same,Population Pyknosed Nuclei (%),[4],74%
same,Population Tubulin-Different-Phenotype (%),[4],100%
same,Total Cell Count,[4],274
same,Population Apoptotic (%),[5],60%
same,Population Fragmented Nuclei (%),[5],10%
same,Population Healthy Nuclei (%),[5],37%
same,Population Hoechst High Intensity Objects (%),[5],14%
same,Population Membrane Permeable-Phenotype (%),[5],2%
same,Population Mitochondria Different-Phenotype (%),[5],79%
same,Population Mitotic Cells (%),[5],39%
same,Population Normal (%),[5],85%
same,Population Pyknosed Nuclei (%),[5],52%
same,Population Tubulin-Different-Phenotype (%),[5],80%
same,Total Cell Count,[5],345
same,Population Apoptotic (%),[6],31%
same,Population Fragmented Nuclei (%),[6],11%
same,Population Healthy Nuclei (%),[6],34%
same,Population Hoechst High Intensity Objects (%),[6],7%
same,Population Membrane Permeable-Phenotype (%),[6],11%
same,Population Mitochondria Different-Phenotype (%),[6],66%
same,Population Mitotic Cells (%),[6],68%
same,Population Normal (%),[6],92%
same,Population Pyknosed Nuclei (%),[6],53%
same,Population Tubulin-Different-Phenotype (%),[6],71%
same,Total Cell Count,[6],140
same,Population Apoptotic (%),[7],60%
same,Population Fragmented Nuclei (%),[7],63%
same,Population Healthy Nuclei (%),[7],3%
same,Population Hoechst High Intensity Objects (%),[7],11%
same,Population Membrane Permeable-Phenotype (%),[7],26%
same,Population Mitochondria Different-Phenotype (%),[7],5%
same,Population Mitotic Cells (%),[7],39%
same,Population Normal (%),[7],88%
same,Population Pyknosed Nuclei (%),[7],32%
same,Population Tubulin-Different-Phenotype (%),[7],10%
same,Total Cell Count,[7],639
same,Population Apoptotic (%),[8],88%
same,Population Fragmented Nuclei (%),[8],29%
same,Population Healthy Nuclei (%),[8],4%
same,Population Hoechst High Intensity Objects (%),[8],10%
same,Population Membrane Permeable-Phenotype (%),[8],11%
same,Population Mitochondria Different-Phenotype (%),[8],33%
same,Population Mitotic Cells (%),[8],12%
same,Population Normal (%),[8],89%
same,Population Pyknosed Nuclei (%),[8],66%
same,Population Tubulin-Different-Phenotype (%),[8],88%
same,Total Cell Count,[8],249
same,Population Apoptotic (%),[9],54%
same,Population Fragmented Nuclei (%),[9],15%
same,Population Healthy Nuclei (%),[9],47%
same,Population Hoechst High Intensity Objects (%),[9],17%
same,Population Membrane Permeable-Phenotype (%),[9],7%
same,Population Mitochondria Different-Phenotype (%),[9],58%
same,Population Mitotic Cells (%),[9],45%
same,Population Normal (%),[9],82%
same,Population Pyknosed Nuclei (%),[9],37%
same,Population Tubulin-Different-Phenotype (%),[9],79%
same,Total Cell Count,[9],417
same,Population Apoptotic (%),[10],28%
same,Population Fragmented Nuclei (%),[10],9%
same,Population Healthy Nuclei (%),[10],61%
same,Population Hoechst High Intensity Objects (%),[10],5%
same,Population Membrane Permeable-Phenotype (%),[10],12%
same,Population Mitochondria Different-Phenotype (%),[10],32%
same,Population Mitotic Cells (%),[10],71%
same,Population Normal (%),[10],94%
same,Population Pyknosed Nuclei (%),[10],29%
same,Population Tubulin-Different-Phenotype (%),[10],64%
same,Total Cell Count,[10],226
same,Population Apoptotic (%),[11],69%
same,Population Fragmented Nuclei (%),[11],67%
same,Population Healthy Nuclei (%),[11],3%
same,Population Hoechst High Intensity Objects (%),[11],11%
same,Population Membrane Permeable-Phenotype (%),[11],31%
same,Population Mitochondria Different-Phenotype (%),[11],0%
same,Population Mitotic Cells (%),[11],30%
same,Population Normal (%),[11],88%
same,Population Pyknosed Nuclei (%),[11],29%
same,Population Tubulin-Different-Phenotype (%),[11],0%
same,Total Cell Count,[11],663
same,Population Apoptotic (%),[12],87%
same,Population Fragmented Nuclei (%),[12],36%
same,Population Healthy Nuclei (%),[12],19%
same,Population Hoechst High Intensity Objects (%),[12],9%
same,Population Membrane Permeable-Phenotype (%),[12],6%
same,Population Mitochondria Different-Phenotype (%),[12],65%
same,Population Mitotic Cells (%),[12],12%
same,Population Normal (%),[12],90%
same,Population Pyknosed Nuclei (%),[12],44%
same,Population Tubulin-Different-Phenotype (%),[12],93%
same,Total Cell Count,[12],253
